Calls of active or inactive are those of the source. The rule behind the calls is not given here.
How the values were obtained:
[1] = Cytotoxicity against human H1299 cells at 30 uM; type: cell-based; details: nci-h1299, 30 µM
[2] = target: T1, NAD-dependent protein deacetylase sirtuin-1 (Homo sapiens) (UniProt Q96EB6); assay: Inhibition of SirT1 assessed as increase in p53 expression in human MCF7 cells at 5 uM after 6 hrs by Western blotting; type: cell-based
T1 sequence (whole entry): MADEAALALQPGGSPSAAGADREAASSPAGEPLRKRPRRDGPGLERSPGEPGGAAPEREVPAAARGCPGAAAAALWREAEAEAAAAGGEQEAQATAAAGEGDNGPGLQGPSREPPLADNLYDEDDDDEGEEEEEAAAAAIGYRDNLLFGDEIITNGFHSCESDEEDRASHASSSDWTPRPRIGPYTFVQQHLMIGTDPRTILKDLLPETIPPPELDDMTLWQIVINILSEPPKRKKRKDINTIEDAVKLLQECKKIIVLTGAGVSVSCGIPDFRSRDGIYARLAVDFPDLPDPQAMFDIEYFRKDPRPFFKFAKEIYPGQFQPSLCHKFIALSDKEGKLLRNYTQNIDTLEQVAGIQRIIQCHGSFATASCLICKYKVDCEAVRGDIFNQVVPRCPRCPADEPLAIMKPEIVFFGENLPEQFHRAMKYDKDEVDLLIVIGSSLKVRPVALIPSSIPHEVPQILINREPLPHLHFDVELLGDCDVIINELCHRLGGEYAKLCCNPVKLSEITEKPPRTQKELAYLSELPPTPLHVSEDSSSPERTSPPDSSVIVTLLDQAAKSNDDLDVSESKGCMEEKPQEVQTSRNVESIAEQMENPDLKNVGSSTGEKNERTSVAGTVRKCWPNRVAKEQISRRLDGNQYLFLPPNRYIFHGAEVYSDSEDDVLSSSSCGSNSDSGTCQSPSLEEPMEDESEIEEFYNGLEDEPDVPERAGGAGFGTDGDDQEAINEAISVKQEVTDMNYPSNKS
How it was run: (§1)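 MCF-7 cells grown in DMEM with 10% FCS and gentamycin, seeded at 2 × 10⁵ per well on collagen-coated plates and incubated 42 h at 37 °C in 5% CO2. Compound in DMSO was added for 6 h. Lysis in LDS buffer, protein equalised by BCA, 4–12% bis-tris SDS-PAGE, PVDF blot. Total p53 detected with DO.1, PCNA as loading control, ECL detection. Scored semi-quantitatively against untreated level.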

[3] = target: T1, NAD-dependent protein deacetylase sirtuin-1 (Homo sapiens); assay: Inhibition of SirT1 in human ARN8 cells assessed as p53 activation at 10 uM by beta-galactosidase reporter gene assay; type: cell-based
How it was run: (§2)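 p53-dependent transcription measured with a beta-galactosidase reporter in ARN8 cells, run in triplicate. Read-out is the ratio of signal in treated cells to DMSO-control cells, given to 2 significant figures; a positive or negative activity call is also recorded.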

[4] = Solubility of the compound in water by UV spectrophotometry; type: physicochemical
How it was run: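 Extinction coefficient from absorbance at 273 nm of a 7-point 2-fold dilution series in acetonitrile; DMSO used first where needed. Coefficient taken from the slope of absorbance against molar concentration. Used to find the actual concentration of a nominal 100 µM aqueous solution made from 40 mM DMSO stock.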

[5] = target: T1, NAD-dependent protein deacetylase sirtuin-1 (Homo sapiens); assay: Inhibition of SirT1 assessed as increase in p53 expression in human MCF7 cells at 10 uM after 6 hrs by Western blotting; type: cell-based; how it was run: as §1
[6] = target: T1, NAD-dependent protein deacetylase sirtuin-1 (Homo sapiens); assay: Inhibition of SirT1 in human ARN8 cells assessed as p53 activation at 5 uM by beta-galactosidase reporter gene assay; type: cell-based; how it was run: as §2
[7] = target: T1, NAD-dependent protein deacetylase sirtuin-1 (Homo sapiens); assay: Inhibition of SirT1 assessed as increase in p53 expression in human MCF7 cells at 2 uM after 6 hrs by Western blotting; type: cell-based; how it was run: as §1
[8] = target: T1, NAD-dependent protein deacetylase sirtuin-1 (Homo sapiens); assay: Inhibition of recombinant human SitT1 at 60 uM by Fluor de Lys fluorescence assay
How it was run: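 Human recombinant SirT1 deacetylation measured with the Fluor de Lys fluorescence kit at a fixed 60 µM inhibitor. Tested on two separate occasions; percent inhibition reported as a mean weighted to the standard error.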

[9] = Drug metabolism in human H1299 cells after 16 hrs by mass spectrophotometry; type: ADME, cell-based; details: nci-h1299, 16 h
[10] = target: T2, NAD-dependent protein deacetylase sirtuin-1 (Homo sapiens, UniProt Q96EB6); assay: Inhibition of recombinant human SitT1 by Fluor de Lys fluorescence assay
T2 sequence (Q96EB6 whole entry): T1 sequence (whole entry)

[11] = target: T3, NAD-dependent protein deacetylase sirtuin-2 (Homo sapiens, UniProt Q8IXJ6); assay: Inhibition of recombinant human SitT2 by Fluor de Lys fluorescence assay
T3 sequence (Q8IXJ6 whole entry): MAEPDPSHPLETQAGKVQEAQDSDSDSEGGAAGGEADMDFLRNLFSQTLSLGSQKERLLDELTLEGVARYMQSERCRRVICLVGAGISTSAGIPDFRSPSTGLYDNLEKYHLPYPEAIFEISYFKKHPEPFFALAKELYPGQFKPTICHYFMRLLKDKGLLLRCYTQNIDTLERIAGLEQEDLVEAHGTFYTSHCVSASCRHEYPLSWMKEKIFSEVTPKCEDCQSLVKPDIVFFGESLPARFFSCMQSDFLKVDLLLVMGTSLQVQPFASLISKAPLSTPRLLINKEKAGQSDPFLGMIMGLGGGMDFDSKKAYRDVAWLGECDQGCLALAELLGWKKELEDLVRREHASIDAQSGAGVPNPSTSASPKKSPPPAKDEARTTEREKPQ

[12] = target: T1, NAD-dependent protein deacetylase sirtuin-1 (Homo sapiens); assay: Inhibition of SirT1 in human ARN8 cells assessed as p53 activation at 5 uM by beta-galactosidase reporter gene assay relative to control; type: cell-based; how it was run: as §2
[13] = target: T1, NAD-dependent protein deacetylase sirtuin-1 (Homo sapiens); assay: Inhibition of SirT1 in human ARN8 cells assessed as p53 activation at 20 uM by beta-galactosidase reporter gene assay relative to control; type: cell-based; how it was run: as §2
[14] = Cytotoxicity against human H1299 cells at 20 uM; type: cell-based; details: nci-h1299, 20 µM
[15] = target: T1, NAD-dependent protein deacetylase sirtuin-1 (Homo sapiens); assay: Inhibition of SirT1 in human ARN8 cells assessed as p53 activation at 10 uM by beta-galactosidase reporter gene assay relative to control; type: cell-based; how it was run: as §2
[16] = Cytotoxicity against human ARN8 cells at 20 uM; type: cell-based; details: arn8, 20 µM

Compound	Activity [1]	inhibition [2]	inhibition [3]	solubility [4] [µg/mL]	inhibition [5]	inhibition [6]	inhibition [7]	inhibition [8] [%]	Drug metabolism [9]	IC50 [10] [µM]	IC50 [11] [µM]	fold change (FC) [12]	fold change (FC) [13]	Activity [14]	fold change (FC) [15]	Activity [16]
CN(C)CCCCC(=O)Nc1ccc(NC(=S)NC(=O)c2ccc(C(C)(C)C)cc2)cc1.Cl	Toxic	Active	Active	0.74	Active	Active	Active	73.9	Active							
CN(C)CCOCCOCCOCCOCCOCC(=O)Nc1ccc(NC(=S)NC(=O)c2ccc(C(C)(C)C)cc2)cc1.Cl		inactive		> 1.34	inactive		inactive	29.6		> 60	> 90					
CCCCc1ccc(C(=O)NC(=S)Nc2ccc(NC(=O)CCCCN(C)C)cc2)cc1.Cl	Toxic		inactive			inactive		56.3		46.3	8.6	0.91	0.28	Toxic	0.93	Toxic
CN(C)CCCC(=O)Nc1ccc(NC(=S)NC(=O)c2ccc(C(C)(C)C)cc2)cc1.Cl		Active		0.57	Active		inactive	85.2		35.8	12.8					

— ChEMBL document CHEMBL1944602, “Synthesis and biological characterisation of sirtuin inhibitors based on the tenovins” (Bioorg Med Chem, 2012)
